Active and inactive are the calls of the source. The calls are words filed in the database; no cut-off is given here.
Key:
[1] = target: T1, Tyrosine-protein phosphatase non-receptor type 5 (Rattus norvegicus) (UniProt P35234); experiment: Inhibition of STEP in Sprague-Dawley rat embryo primary cortical neurons assessed as phosphorylation of Pyk2 at 0.1 to 10 uM after 1 hr by Western blot analysis; conditions: Cerebral cortex neuron
T1 sequence (whole entry): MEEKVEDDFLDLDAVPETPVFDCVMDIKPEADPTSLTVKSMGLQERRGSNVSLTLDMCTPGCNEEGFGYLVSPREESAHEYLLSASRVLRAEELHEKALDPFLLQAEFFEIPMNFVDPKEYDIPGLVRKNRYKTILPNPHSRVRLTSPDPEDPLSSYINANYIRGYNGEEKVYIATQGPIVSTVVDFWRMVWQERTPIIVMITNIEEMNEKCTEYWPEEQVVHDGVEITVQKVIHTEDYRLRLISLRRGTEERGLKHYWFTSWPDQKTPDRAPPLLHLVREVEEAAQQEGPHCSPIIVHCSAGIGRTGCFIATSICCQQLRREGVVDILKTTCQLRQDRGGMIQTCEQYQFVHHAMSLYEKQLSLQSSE
Procedure, shortened: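 E18 rat cortical neurons were trypsin-dissociated and plated on poly-D-lysine in Neurobasal with 2% B27, then grown 18–21 days at 37 °C. Compound was added at final 0, 0.1, 1 or 10 μM (0.1% DMSO) for 1 h at 37 °C. Cells were lysed in RIPA with protease/phosphatase inhibitors and protein measured by BCA. Phospho and total proteins were blotted by SDS-PAGE, with antibodies overnight at 4 °C and chemiluminescent detection.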

[2] = species on record: Homo sapiens; experiment: Selectivity ratio of Ki for human LAR to Ki for human STEP
Procedure, shortened: (§1)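 STEP, CD45, LAR and TC-PTP used pNPP (500 μM) in imidazole/NaCl pH 7.0 with Triton X-100, read at 405 nm for 20 min. MKP5 used DiFMUP in Tris-HCl pH 8.0. The enzyme's own pNPP KM was used in analysis; ratio of the Ki values.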

[3] = species on record: Homo sapiens; experiment: Selectivity ratio of Ki for human CD45 to Ki for human STEP; procedure, shortened: as §1
[4] = target: Receptor-type tyrosine-protein phosphatase F (Homo sapiens, UniProt P10586); experiment: Inhibition of human LAR using pNPP as substrate after 5 mins by spectrophotometric plate reader analysis
Procedure, shortened: (§2)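 Enzyme preincubated 5 min at 27 °C with serially diluted inhibitor (from DMSO) in imidazole/NaCl buffer pH 7.0 with 0.01% Triton X-100 and 5 mM DTT. Started with pNPP (500 μM in assay) and read at 405 nm for 20 min. The pNPP KM was measured for each enzyme. Ki from nonlinear regression of substrate–velocity curves at several inhibitor levels; at least duplicate.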

[5] = target: T2, Receptor-type tyrosine-protein phosphatase C (Homo sapiens, UniProt P08575); experiment: Inhibition of human CD45 using pNPP as substrate after 5 mins by spectrophotometric plate reader analysis; procedure, shortened: as §2
T2 sequence (P08575 whole entry): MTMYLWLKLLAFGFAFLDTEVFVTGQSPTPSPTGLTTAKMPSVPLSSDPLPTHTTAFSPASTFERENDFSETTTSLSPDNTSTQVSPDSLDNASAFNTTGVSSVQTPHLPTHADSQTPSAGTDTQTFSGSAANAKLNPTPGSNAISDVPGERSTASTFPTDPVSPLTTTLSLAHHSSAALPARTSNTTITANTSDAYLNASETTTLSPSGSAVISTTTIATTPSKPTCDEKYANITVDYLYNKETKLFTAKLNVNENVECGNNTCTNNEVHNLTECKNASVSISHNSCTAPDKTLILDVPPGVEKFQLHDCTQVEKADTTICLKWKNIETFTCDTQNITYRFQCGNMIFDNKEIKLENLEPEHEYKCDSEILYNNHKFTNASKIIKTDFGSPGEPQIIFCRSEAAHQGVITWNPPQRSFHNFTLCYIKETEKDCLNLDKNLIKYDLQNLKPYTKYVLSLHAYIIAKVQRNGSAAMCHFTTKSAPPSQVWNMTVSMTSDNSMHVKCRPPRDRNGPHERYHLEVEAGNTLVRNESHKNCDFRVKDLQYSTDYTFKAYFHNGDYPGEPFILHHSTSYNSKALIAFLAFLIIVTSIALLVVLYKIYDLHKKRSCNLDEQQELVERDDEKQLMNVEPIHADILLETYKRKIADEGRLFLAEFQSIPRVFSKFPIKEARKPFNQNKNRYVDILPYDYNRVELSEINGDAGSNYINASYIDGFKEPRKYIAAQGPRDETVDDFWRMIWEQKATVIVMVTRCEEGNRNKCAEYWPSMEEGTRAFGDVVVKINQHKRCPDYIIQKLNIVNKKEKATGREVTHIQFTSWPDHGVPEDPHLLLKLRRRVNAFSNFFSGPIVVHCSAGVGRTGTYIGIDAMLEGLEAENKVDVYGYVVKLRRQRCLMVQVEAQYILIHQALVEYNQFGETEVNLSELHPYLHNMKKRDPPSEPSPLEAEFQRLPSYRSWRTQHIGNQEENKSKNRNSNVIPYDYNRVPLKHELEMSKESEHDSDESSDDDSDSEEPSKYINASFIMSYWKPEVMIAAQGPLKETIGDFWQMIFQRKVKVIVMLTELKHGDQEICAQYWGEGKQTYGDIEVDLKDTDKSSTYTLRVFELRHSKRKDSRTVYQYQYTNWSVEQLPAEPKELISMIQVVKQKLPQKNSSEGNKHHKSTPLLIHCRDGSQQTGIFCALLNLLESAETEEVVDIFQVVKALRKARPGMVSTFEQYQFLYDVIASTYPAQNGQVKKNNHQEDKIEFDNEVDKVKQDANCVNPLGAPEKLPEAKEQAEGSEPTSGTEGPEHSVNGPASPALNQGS

[6] = target: T3, Tyrosine-protein phosphatase non-receptor type 5 (Homo sapiens, UniProt P54829); experiment: Inhibition of human STEP using pNPP as substrate after 5 mins by spectrophotometric plate reader analysis
T3 sequence (P54829 whole entry): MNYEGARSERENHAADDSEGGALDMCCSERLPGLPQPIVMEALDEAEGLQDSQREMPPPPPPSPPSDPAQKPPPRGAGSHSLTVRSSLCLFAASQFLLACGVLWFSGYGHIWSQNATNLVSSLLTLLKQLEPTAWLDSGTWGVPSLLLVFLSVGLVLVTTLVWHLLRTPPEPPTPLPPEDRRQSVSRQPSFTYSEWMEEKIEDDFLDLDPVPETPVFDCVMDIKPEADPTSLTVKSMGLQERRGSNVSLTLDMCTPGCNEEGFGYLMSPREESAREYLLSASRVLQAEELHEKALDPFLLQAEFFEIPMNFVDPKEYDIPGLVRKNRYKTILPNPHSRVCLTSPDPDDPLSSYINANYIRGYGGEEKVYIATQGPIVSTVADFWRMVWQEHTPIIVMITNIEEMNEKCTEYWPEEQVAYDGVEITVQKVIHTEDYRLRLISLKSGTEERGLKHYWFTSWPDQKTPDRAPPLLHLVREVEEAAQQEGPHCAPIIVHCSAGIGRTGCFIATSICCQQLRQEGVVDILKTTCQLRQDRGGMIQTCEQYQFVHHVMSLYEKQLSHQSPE

[7] = species on record: Homo sapiens; experiment: Selectivity ratio of Ki for human TC-PTP to Ki for human STEP; procedure, shortened: as §1

Receptor-type tyrosine-protein phosphatase F, sequence (P10586 whole entry): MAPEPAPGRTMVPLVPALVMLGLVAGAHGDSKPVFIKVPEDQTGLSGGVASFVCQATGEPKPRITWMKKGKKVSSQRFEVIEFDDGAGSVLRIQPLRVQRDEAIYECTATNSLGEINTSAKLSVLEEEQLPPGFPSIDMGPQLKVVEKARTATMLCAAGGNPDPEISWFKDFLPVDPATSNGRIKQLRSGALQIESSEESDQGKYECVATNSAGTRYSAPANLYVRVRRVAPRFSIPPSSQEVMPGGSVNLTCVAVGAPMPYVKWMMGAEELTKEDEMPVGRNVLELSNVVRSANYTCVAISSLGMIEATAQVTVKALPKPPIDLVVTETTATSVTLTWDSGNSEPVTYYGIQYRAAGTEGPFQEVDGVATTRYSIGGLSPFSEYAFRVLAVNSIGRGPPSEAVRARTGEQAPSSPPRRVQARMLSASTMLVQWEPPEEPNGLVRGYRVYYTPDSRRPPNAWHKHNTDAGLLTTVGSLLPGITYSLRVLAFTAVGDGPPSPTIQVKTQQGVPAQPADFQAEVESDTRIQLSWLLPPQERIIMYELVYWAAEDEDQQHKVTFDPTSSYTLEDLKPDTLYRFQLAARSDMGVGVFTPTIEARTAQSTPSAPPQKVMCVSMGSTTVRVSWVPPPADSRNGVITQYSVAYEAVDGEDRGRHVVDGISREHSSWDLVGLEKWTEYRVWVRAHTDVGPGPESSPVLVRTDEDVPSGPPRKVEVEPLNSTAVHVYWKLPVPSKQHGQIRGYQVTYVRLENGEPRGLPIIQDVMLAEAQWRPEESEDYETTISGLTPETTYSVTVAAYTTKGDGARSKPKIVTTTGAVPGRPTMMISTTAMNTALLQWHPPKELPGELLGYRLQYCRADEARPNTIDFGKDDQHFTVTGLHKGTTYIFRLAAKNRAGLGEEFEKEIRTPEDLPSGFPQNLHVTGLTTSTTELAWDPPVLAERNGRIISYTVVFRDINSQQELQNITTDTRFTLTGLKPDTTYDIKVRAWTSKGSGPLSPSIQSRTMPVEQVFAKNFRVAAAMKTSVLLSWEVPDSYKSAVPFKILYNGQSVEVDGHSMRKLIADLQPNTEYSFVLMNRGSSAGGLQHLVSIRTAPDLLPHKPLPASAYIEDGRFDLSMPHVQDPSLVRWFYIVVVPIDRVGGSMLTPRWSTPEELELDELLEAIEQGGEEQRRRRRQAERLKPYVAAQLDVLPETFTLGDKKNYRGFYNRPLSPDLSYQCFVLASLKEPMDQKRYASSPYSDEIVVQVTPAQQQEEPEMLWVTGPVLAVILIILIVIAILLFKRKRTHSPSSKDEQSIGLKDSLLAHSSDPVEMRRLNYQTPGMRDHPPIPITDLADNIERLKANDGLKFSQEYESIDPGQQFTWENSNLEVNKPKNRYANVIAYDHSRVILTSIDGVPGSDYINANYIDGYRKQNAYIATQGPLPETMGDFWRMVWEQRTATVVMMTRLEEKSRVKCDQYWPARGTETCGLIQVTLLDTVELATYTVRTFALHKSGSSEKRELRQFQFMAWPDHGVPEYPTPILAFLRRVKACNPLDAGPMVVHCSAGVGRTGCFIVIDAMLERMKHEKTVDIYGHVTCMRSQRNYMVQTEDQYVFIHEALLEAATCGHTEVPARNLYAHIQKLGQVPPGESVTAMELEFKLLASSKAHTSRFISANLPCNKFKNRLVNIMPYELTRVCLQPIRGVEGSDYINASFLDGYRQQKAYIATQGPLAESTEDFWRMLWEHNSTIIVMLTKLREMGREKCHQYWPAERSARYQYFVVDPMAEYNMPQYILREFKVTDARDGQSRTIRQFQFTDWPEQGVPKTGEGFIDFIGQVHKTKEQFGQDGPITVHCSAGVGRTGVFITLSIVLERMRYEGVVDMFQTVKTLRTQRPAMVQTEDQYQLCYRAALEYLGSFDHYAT

Compound	inhibition [1]	Ratio Ki [2]	Ratio Ki [3]	Ki [4] [µM]	Ki [5] [µM]	Ki [6] [µM]	Ratio Ki [7]
O=P(O)(O)[C@H](O)c1ccc(-c2cccc([C@@H](O)c3ccc(Cl)c(Cl)c3)c2)cc1	Active	40	38	360	340	8.9	18
O=P(O)(O)[C@H](O)c1ccc(-c2cccc([C@H](O)c3ccc(Cl)c(Cl)c3)c2)cc1	Active	50	35	390	270	7.8	22

From ChEMBL document CHEMBL2429849, “Substrate-based fragment identification for the development of selective, nonpeptidic inhibitors of striatal-enriched protein tyrosine phosphatase” (J Med Chem, 2013)
